ChEMBL document CHEMBL1137710, “Synthesis and in vitro antitumor activity of new quinoxaline derivatives” (2009)

How the values were obtained:
Type in all cases: functional
SF-268 = assay: Growth inhibition of human SF268 cells after 48 hrs by sulforhodamine B assay; details: SF-268, 48 h
Method in brief: (§1)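 NCI 60-human-tumor-cell-line panel, with compounds tested over a 5-log dose range. Values are taken from dose-response curves as log10 molar concentrations: GI50 is 50% net growth inhibition, TGI is total growth inhibition, and LC50 is 50% net cell death.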

NCI-H522 = assay: Growth inhibition of human NCI-H522 cells after 48 hrs by sulforhodamine B assay; details: NCI-H522, 48 h; method in brief: as §1
SF-539 = assay: Growth inhibition of human SF539 cells after 48 hrs by sulforhodamine B assay; details: SF-539, 48 h; method in brief: as §1
OVCAR-4 = assay: Growth inhibition of human OVCAR4 cells after 48 hrs by sulforhodamine B assay; details: OVCAR-4, 48 h; method in brief: as §1
NCI-H226 = assay: Growth inhibition of human NCI-H226 cells after 48 hrs by sulforhodamine B assay; details: NCI-H226, 48 h; method in brief: as §1
SK-MEL-5 = assay: Growth inhibition of human SK-MEL-5 cells after 48 hrs by sulforhodamine B assay; details: SK-MEL-5, 48 h; method in brief: as §1
NCI-H460 = assay: Anticancer activity against human NCI-H460 cells assessed as cell growth at 100 uM after 48 hrs by sulforhodamine B assay; details: NCI-H460, 48 h, read-out: Activity
HOP-62 = assay: Growth inhibition of human HOP62 cells after 48 hrs by sulforhodamine B assay; details: HOP-62, 48 h; method in brief: as §1
HL-60(TB) = assay: Growth inhibition of human HL-60(TB) cells after 48 hrs by sulforhodamine B assay; details: HL-60, 48 h
Method in brief: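 Tested only on compounds active in a three-line prescreen, in the NCI 60-human-tumour-cell-line panel over a 5-log dose range. Values come from dose–response curves as log10 molar GI50, the concentration inhibiting 50% net cell growth. Log10 TGI (total growth inhibition) and log10 LC50 (50% net cell death) were derived too. Mean graph midpoints include insensitive lines at the highest concentration tested.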

MOLT-4 = assay: Growth inhibition of human MOLT4 cells after 48 hrs by sulforhodamine B assay; details: MOLT-4, 48 h; method in brief: as §1
UO-31 = assay: Growth inhibition of human UO31 cells after 48 hrs by sulforhodamine B assay; details: UO-31, 48 h
Method in brief: (§2)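 Run in the NCI 60-human-tumour-cell-line panel, tested over a 5-log dose range. Dose–response curves gave three values per cell line, each as a log10 molar concentration: GI50 (50% inhibition of net cell growth), TGI (total inhibition of net growth) and LC50 (50% net cell death). The mean graph midpoint is the arithmetic mean over all lines, with insensitive lines entered at the highest concentration tested.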

T47D = assay: Growth inhibition of human T47D cells after 48 hrs by sulforhodamine B assay; method in brief: as §2
SK-MEL-2 = assay: Growth inhibition of human SK-MEL-2 cells after 48 hrs by sulforhodamine B assay; details: SK-MEL-2, 48 h; method in brief: as §1
MCF7 = assay: Growth inhibition of human MCF7 cells after 48 hrs by sulforhodamine B assay; details: MCF7, 48 h; method in brief: as §1
Malme-3M = assay: Growth inhibition of human MALME-3M cells after 48 hrs by sulforhodamine B assay; method in brief: as §1
UACC-257 = assay: Growth inhibition of human UACC257 cells after 48 hrs by sulforhodamine B assay; details: UACC-257, 48 h; method in brief: as §2
SN12C = assay: Growth inhibition of human SN12C cells after 48 hrs by sulforhodamine B assay; method in brief: as §2
CCRF-CEM = assay: Growth inhibition of human CCRF-CEM cells after 48 hrs by sulforhodamine B assay; method in brief: as §1
NCI-H322M = assay: Growth inhibition of human NCI-H322M cells after 48 hrs by sulforhodamine B assay; method in brief: as §1
OVCAR-3 = assay: Growth inhibition of human OVCAR-3 cells after 48 hrs by sulforhodamine B assay; details: OVCAR-3, 48 h; method in brief: as §1
A498 = assay: Growth inhibition of human A498 cells after 48 hrs by sulforhodamine B assay; details: A498, 48 h; method in brief: as §1
UACC-62 = assay: Growth inhibition of human UACC62 cells after 48 hrs by sulforhodamine B assay; details: UACC-62, 48 h; method in brief: as §2
K562 = assay: Growth inhibition of human K562 cells after 48 hrs by sulforhodamine B assay; details: K562, 48 h; method in brief: as §1
SK-MEL-28 = assay: Growth inhibition of human SK-MEL-28 cells after 48 hrs by sulforhodamine B assay; details: SK-MEL-28, 48 h; method in brief: as §1
IGROV-1 = assay: Growth inhibition of human IGROV1 cells after 48 hrs by sulforhodamine B assay; details: IGROV-1, 48 h; method in brief: as §1
HCT-15 = assay: Growth inhibition of human HCT15 cells after 48 hrs by sulforhodamine B assay; details: HCT-15, 48 h; method in brief: as §1
[1] = read-out: pLC50 (the source's name) (converted)

Nc1cc(N)c2nc(-c3ccccc3)c(NCc3ccc(Cl)c(Cl)c3)nc2c1
GI50 (SF-268): 20 µM | LC50 (SF-268): > 100 µM | TGI (SF-268; read-out: pTGI (converted)): 55 µM | GI50 (NCI-H522): 2.04 µM | LC50 (NCI-H522): 22.4 µM | TGI (NCI-H522; read-out: pTGI (converted)): 4.9 µM | GI50 (SF-539): 4.57 µM | LC50 (SF-539): 83.2 µM | TGI (SF-539; read-out: pTGI (converted)): 18.6 µM | GI50 (OVCAR-4): 11.7 µM | CC50 (OVCAR-4; [1]): > 100 µM | TGI (OVCAR-4; read-out: pTGI (converted)): > 100 µM | GI50 (NCI-H226): 22.4 µM | LC50 (NCI-H226): 95.5 µM | TGI (NCI-H226; read-out: pTGI (converted)): 46.8 µM | GI50 (SK-MEL-5): 3.47 µM | CC50 (SK-MEL-5; [1]): 34.7 µM | TGI (SK-MEL-5; read-out: pTGI (converted)): 10.7 µM | growth at 100 µM (NCI-H460): 0% | GI50 (HOP-62): 15.8 µM | LC50 (HOP-62): 64.6 µM | TGI (HOP-62; read-out: pTGI (converted)): 31.6 µM | GI50 (HL-60(TB)): 1.82 µM | LC50 (HL-60(TB)): > 100 µM | TGI (HL-60(TB); read-out: pTGI (converted)): 7.94 µM | GI50 (MOLT-4): 2.09 µM | LC50 (MOLT-4): > 100 µM | TGI (MOLT-4; read-out: pTGI (converted)): > 100 µM | GI50 (UO-31): 4.17 µM | CC50 (UO-31; [1]): > 100 µM | TGI (UO-31; read-out: pTGI (converted)): > 100 µM | GI50 (T47D): 19.5 µM | CC50 (T47D; [1]): > 100 µM | TGI (T47D; read-out: pTGI (converted)): 55 µM | GI50 (SK-MEL-2): 1.91 µM | CC50 (SK-MEL-2; [1]): 9.55 µM | TGI (SK-MEL-2; read-out: pTGI (converted)): 4.27 µM | GI50 (MCF7): 12.3 µM | CC50 (MCF7; [1]): > 100 µM | TGI (MCF7; read-out: pTGI (converted)): 53.7 µM | GI50 (Malme-3M): 3.39 µM | CC50 (Malme-3M; [1]): 50.1 µM | TGI (Malme-3M; read-out: pTGI (converted)): 13.8 µM | GI50 (UACC-257): 4.57 µM | CC50 (UACC-257; [1]): 43.7 µM | TGI (UACC-257; read-out: pTGI (converted)): 15.8 µM | GI50 (SN12C): 6.03 µM | CC50 (SN12C; [1]): 87.1 µM | TGI (SN12C; read-out: pTGI (converted)): 24 µM | GI50 (CCRF-CEM): 0.132 µM | LC50 (CCRF-CEM): 17.4 µM | TGI (CCRF-CEM; read-out: pTGI (converted)): 1.82 µM | GI50 (NCI-H322M): 13.5 µM | LC50 (NCI-H322M): 69.2 µM | TGI (NCI-H322M; read-out: pTGI (converted)): 30.2 µM | GI50 (OVCAR-3): 2.63 µM | CC50 (OVCAR-3; [1]): 31.6 µM | TGI (OVCAR-3; read-out: pTGI (converted)): 6.92 µM | GI50 (A498): 17.4 µM | CC50 (A498; [1]): 60.3 µM | TGI (A498; read-out: pTGI (converted)): 32.4 µM | GI50 (UACC-62): 14.1 µM | CC50 (UACC-62; [1]): 67.6 µM | TGI (UACC-62; read-out: pTGI (converted)): 30.9 µM | GI50 (K562): 3.09 µM | LC50 (K562): > 100 µM | TGI (K562; read-out: pTGI (converted)): 17.8 µM | GI50 (SK-MEL-28): 18.6 µM | CC50 (SK-MEL-28; [1]): 93.3 µM | TGI (SK-MEL-28; read-out: pTGI (converted)): 41.7 µM | GI50 (IGROV-1): 1.95 µM | CC50 (IGROV-1; [1]): 29.5 µM | TGI (IGROV-1; read-out: pTGI (converted)): 5.89 µM | GI50 (HCT-15): 4.68 µM | LC50 (HCT-15): > 100 µM | TGI (HCT-15; read-out: pTGI (converted)): > 100 µM
